Experimental data taken from ChEMBL document CHEMBL1133940, “A novel class of inhibitors for steroid 5alpha-reductase: synthesis and evaluation of umbelliferone derivatives” (Bioorg Med Chem Lett, 2001).
“And” between values parts separate entries of the source, which are not always exact repeats. Equal entries are not always repeated.

Biological target: T1, 3-oxo-5-alpha-steroid 4-dehydrogenase 1 (Homo sapiens, UniProt P18405)
T1 sequence (P18405 whole entry): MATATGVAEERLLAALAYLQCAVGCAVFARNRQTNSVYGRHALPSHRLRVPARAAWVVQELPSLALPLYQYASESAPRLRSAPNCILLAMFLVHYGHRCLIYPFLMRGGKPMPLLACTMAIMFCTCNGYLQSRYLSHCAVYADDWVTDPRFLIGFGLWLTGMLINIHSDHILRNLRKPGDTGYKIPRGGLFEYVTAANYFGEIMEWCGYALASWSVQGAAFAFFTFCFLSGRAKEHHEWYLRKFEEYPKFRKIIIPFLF
Experiment: Inhibitory activity against 5-alpha-reductase type 1 in cell culture system using LNCaP cells (androgen-sensitive human prostatic cancer cell line)
Type: cell-based
How it was run: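 LNCaP cells (express 5aR-1 only) seeded at 2×10⁵ cells/mL/well, grown 24 h in medium with 5% hormone-free FBS. Then exposed to [³H]-testosterone plus test sample (final 0.5% DMSO) for 18 h. Medium extracted with ethyl acetate, [³H]-T and [³H]-DHT separated by TLC. Conversion = DHT radioactivity/(T+DHT). IC50 ([…]) relative to 0.5% DMSO control.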

Row | SMILES | IC50
1 | C=CCc1c(OCC(C)=O)ccc2ccc(=O)oc12 | > 77.4 µM
2 | CC(C)(C)NC(=O)[C@H]1CC[C@H]2[C@@H]3CC[C@H]4NC(=O)C=C[C@]4(C)[C@H]3CC[C@]12C [FINASTERIDE] | 53.1 µM and 53 µM
3 | O=c1ccc2ccc(O)cc2o1 [UMBELLIFERONE] | > 123 µM
4 | C=CCc1c(OC(=O)c2ccccc2)ccc2ccc(=O)oc12 | 0.49 µM
5 | C=CCc1c(OC(=O)Nc2ccccc2)ccc2ccc(=O)oc12 | 0.622 µM and 0.62 µM
6 | C=CCc1c(OCCO)ccc2ccc(=O)oc12 | > 81.2 µM
7 | C=CCOc1ccc2ccc(=O)oc2c1 [7-ALLYLOXYCOUMARIN] | > 98.9 µM
8 | C=CCc1c(OC(C)=O)ccc2ccc(=O)oc12 | 0.819 µM and 0.82 µM
9 | C=CCc1cc2ccc(=O)oc2cc1O | 8.41 µM and 8.4 µM
10 | C=CCc1c(O)ccc2ccc(=O)oc12 | 0.989 µM and 0.99 µM
11 | C=CC(C)(C)Oc1ccc2ccc(=O)oc2c1 | 1.3 µM
12 | C=CCc1c(OC(C)(C)C=C)ccc2ccc(=O)oc12 | 50.3 µM
13 | C#CC(C)(C)Oc1ccc2ccc(=O)oc2c1CC=C | > 14.9 µM
14 | C#CC(C)(C)Oc1ccc2ccc(=O)oc2c1 | > 87.6 µM
15 | C#CCOc1ccc2ccc(=O)oc2c1 | > 99.9 µM
16 | C=CCc1c(OCc2ccccc2)ccc2ccc(=O)oc12 | > 13.7 µM
17 | C=CCc1c(OC)ccc2ccc(=O)oc12 | > 18.5 µM
